pIC50: −log10 of the molar value.
Columns and labels:
[1] = tested on: HepG2; test: Antiproliferative activity against human HepG2 cells after 24 hrs by Alamar blue assay; format: functional, cell-based; conditions: for pIC50: Homo sapiens, HepG2, 24 h, read-out: IC50; for IC50: hepg2
Summary of the method: (§1)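 Cells seeded at 5000 per well and preincubated 24 h at 37 °C/5% CO₂, then exposed to compounds in DMSO (final DMSO 0.5%; DMSO-only controls) at 6.25–200 µM for a further 24 h at 37 °C. Alamar Blue added to 10% final, fluorescence read (ex 535/em 590 nm) after 4 h and 24 h further incubation. IC50 from triplicates.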

[2] = Antiproliferative activity against rat PC12 cells after 24 hrs by Alamar blue assay; format: functional, cell-based, PC-12; conditions: for pIC50: Rattus norvegicus, PC-12, 24 h, read-out: IC50; for IC50: pc-12; summary of the method: as §1
[3] = Antiproliferative activity against human HL60 cells after 24 hrs by Alamar blue assay; format: functional, cell-based, HL-60; conditions: for pIC50: Homo sapiens, HL-60, 24 h, read-out: IC50; for IC50: hl-60; summary of the method: as §1

Row | Structure (SMILES) | pIC50 [1] | IC50 [1] | pIC50 [2] | pIC50 [3] | IC50 [2] | IC50 [3]
1 | CCCCCCCCc1ccc(/C=C/[C@@H](O)[C@H](CO)NC(C)=O)cc1 | 4.51 | – | 4.40 | 4.96 | – | –
2 | CC(=O)N[C@@H](CO)[C@H](O)/C=C/c1ccccc1 | – | ND(Unstable) | – | – | ND(Unstable) | ND(Unstable)
3 | CC(=O)N[C@@H](CO)C(=O)/C=C/c1ccc(-c2ccccc2)cc1 | 4.39 | – | 4.23 | 4.30 | – | –
4 | CC(=O)N[C@@H](CO)C(=O)/C=C/c1ccccc1 | < 3.70 | – | 4.38 | 4.32 | – | –
5 | CC(=O)N[C@@H](CO)[C@H](O)/C=C/c1ccc(-c2ccccc2)cc1 | – | ND(Unstable) | – | – | ND(Unstable) | ND(Unstable)

Now from value to molecule, other results behind:

Row | pIC50 [1] | IC50 [1] | Structure (SMILES) | pIC50 [2] | pIC50 [3] | IC50 [2] | IC50 [3]
6 | 3.76 | – | CCCCCCCCCCCCC/C=C/C(=O)[C@H](CO)NC(C)=O | < 3.70 | 4.37 | – | –
7 | 4.19 | – | CCCCCCCCc1ccc(/C=C/C(=O)[C@H](CO)NC(C)=O)cc1 | 4.15 | – | – | ND(Unstable)
8 | 4.24 | – | CCCCCCCCCCCCC/C=C/[C@@H](O)[C@H](CO)NC(C)=O | 4.01 | 4.59 | – | –

— ChEMBL document CHEMBL3351976, “Flexible, polymer-supported synthesis of sphingosine derivatives provides ceramides with enhanced biological activity” (Bioorg Med Chem, 2014)
